Hits are enriched below; roughly 1.2% of the tested compounds scored in any of these assays.
ASAP1 inh – blocks human ASAP1-stimulated Arf1 GTP hydrolysis; GDP FP detection; actives 0.19% (n = 360,000); Q9ULH1; inhibition, % at 16.5 µM; in the data active = inhibition above about 25%
ARFGAP1 inhibitor – rat ARFGAP1 inhibition; Arfgap1-stimulated ARF1 GTP hydrolysis, GDP FP detection; inhibition, % at 16.5 µM; actives 0.26% (n = 360,000); AID 651572;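 active = inhibition above a per-plate limit, mean inhibition of low control wells plus 3 SD, cut at about 25% in these data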
Target sequence (Q62848 1-136 limits assumed): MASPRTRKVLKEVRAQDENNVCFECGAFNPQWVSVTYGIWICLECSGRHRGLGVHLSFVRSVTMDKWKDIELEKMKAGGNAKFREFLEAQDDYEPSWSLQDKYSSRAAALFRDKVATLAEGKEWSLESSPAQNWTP
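Assay system: Rat Arfgap1 GAP domain (His6, aa 1-136), purified enzyme | Buffer or medium: HEPES 25 mM pH 7.5, NaCl 150 mM, MgCl2, DTT | Schedule: GTP hydrolysis reaction 2 h at 25 °C | Signal: FP of antibody-bound GDP Alexa 633 tracer, ex 620/em 688 nm | Measure: Percent inhibition of Arfgap1-stimulated GTP hydrolysis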
Rin1-Abl PPI inh – blocks binding of human Rin1 to Abl | actives 0.4% (n = 360,000) | inhibition, % at 7.35 µM | TR-FRET Rin1/Abl binding, biochemical | P00519+Q13671 | AID 588664; in the data active = inhibition above about 5%, passing the limit was not always enough
GalR3 antagonist – antagonists of human GalR3. actives 0.44% (n = 360,000). HEK293 GalR3-CNG cAMP membrane potential fluorescence; galR3 body fused to GalR1 C-terminus. inhibition, % at 3 µM. AID 651719. O60755;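 active = inhibition above the screen-wide average plus 3 SD, cut at about 13% in these data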;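 note: forskolin and galanin both at EC90 stimulate the cells; cAMP rise reported by CNG channel membrane potential dye signal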
Target sequence (O60755 1-299 limits assumed): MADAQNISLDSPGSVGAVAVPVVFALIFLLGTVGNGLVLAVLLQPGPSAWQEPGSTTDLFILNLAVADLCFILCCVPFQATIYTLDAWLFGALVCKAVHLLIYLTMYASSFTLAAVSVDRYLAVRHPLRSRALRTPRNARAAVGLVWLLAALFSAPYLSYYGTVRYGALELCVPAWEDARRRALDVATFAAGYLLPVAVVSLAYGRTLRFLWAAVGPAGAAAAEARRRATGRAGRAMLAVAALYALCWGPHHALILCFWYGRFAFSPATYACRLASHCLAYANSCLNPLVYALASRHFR
Rin1 Abl conf – Rin1-Abl interaction inhibition confirmation; AID 602124; TR-FRET Rin1-Abl binding, purified proteins; inhibition, % at 7.35 µM; actives 49% (n = 1,300); shares compounds with Rin1-Abl PPI inh
GFP quencher – quenches GFP fluorescence, counter-screen for Rin1-Abl inhibitors | shares compounds with Rin1-Abl PPI inh | inhibition, % at 6.75 µM | inhibitors/quenchers counterscreen | actives 8.5% (n = 1,300) | AID 602125;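 note: ABL1-eGFP fusion protein alone without its partner RIN1-SBP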
A number is an active result; 0 = inactive; - = no result given. Cut-off read from the data, not from the text of the source, unless noted: active = inhibition above about 6.5%; inactive = the rest.

SMILES	ASAP1 inh	ARFGAP1 inhibitor	Rin1-Abl PPI inh	GalR3 antagonist	Rin1 Abl conf	GFP quencher
CN(c1ccc(NC(=O)Cc2cn(C)c3ccccc23)cc1)c1ccccn1	0	0	-	0	-	-
COc1cc2c(cc1OC)C(C)N(C(=O)c1ccc(Br)o1)CC2 (stereo not given)	0	0	11	0	0	0
O=S(=O)(Nc1ccc(O)c2ncccc12)c1ccccc1F	0	0	12.6	0	0	0
CCCOc1ccccc1Cn1c(=O)oc2ccc(C)cc21	0	0	0	0	-	-
C#CCOCCOCCOCCNc1nc(N2CCN(C(=O)CCCCCCCCCCNC(=O)[C@H](CCCCN)n3cc(CCO)nn3)CC2)nc(N2CCN(C(=O)CCCCCCCCCCNC(=O)[C@H](CCCCN)n3cc(CCO)nn3)CC2)n1	-	-	19	-	20	0
CC(=O)C1=C(C)N(Cc2ccc(F)cc2)C(=S)NC1c1ccccc1 (stereo not given)	0	0	-	0	-	-
OCCN(CCO)c1ncnc2c1sc1nc(N3CCOCC3)c3c(c12)CCCC3	0	0	10.8	0	8.3	0
Cc1ccc(S(=O)(=O)c2nnn3c2nc(N2CCOCC2)c2ccccc23)c(C)c1	0	0	46	0	30	0
Cc1nn(-c2ccccc2)c(C)c1/C=N/NC(=O)c1cc(C(C)(C)C)[nH]n1	0	0	0	0	-	-
Cc1cccc(C(=O)N2CCCC(CCC(=O)N3CCN(c4ccccn4)CC3)C2)c1 (stereo not given)	0	0	8.8	0	0	0
Cc1cnc(NC(=O)CN(C)S(=O)(=O)c2ccc(Cl)cc2)s1	0	0	0	0	-	-
O=c1cc(-c2ccc(O)cc2)oc2c(O)c(O)c(O)c(O)c12	0	0	37	0	48	22
O=C(COC(=O)/C=C/c1cccc(F)c1)Nc1ccc2[nH]c(=O)[nH]c2c1	0	0	0	0	-	-
Cc1cc(=O)[nH]c2c(C)cc(S(=O)(=O)NCc3ccccc3)cc12	0	0	0	0	-	-
COC(=O)c1sc(N2C(=O)C(O)=C(C(=O)c3ccc(C)o3)C2c2ccc([N+](=O)[O-])cc2)nc1C (stereo not given)	0	0	0	0	-	-
Cc1ccc(CNC(=O)C(=O)NCC(c2ccco2)N2CCOCC2)cc1 (stereo not given)	0	0	0	0	-	-
CC1(C)Cc2c(c(N3CCOCC3)nc3sc4c(NCCN)ncnc4c23)CO1	0	0	0	0	-	-
CCOC(=O)C1=C(C)N(C)C(=O)NC1c1cc2c(cc1[N+](=O)[O-])OCO2 (stereo not given)	0	0	8.7	0	7.4	0
Cc1ccc(-n2c(SCC(=O)N3CCCc4ccccc43)nnc2-c2cccnc2)c(C)c1	0	0	8.7	0	13	0
N#Cc1c(N)nc(SCC(=O)NC2CCCCC2)c(C#N)c1-c1ccc(Cl)cc1	0	0	0	0	-	-
CN1CCCN(c2cc(-c3ccc4ccccc4c3)nc3ccnn23)CC1	0	0	13	0	12	12
CC(C)=CC(=O)NCC1CCN(C(=O)C(=O)c2cc3ccccc3o2)CC1	0	0	-	0	-	-
CCOc1ccc(C(=O)OCC(=O)Nc2ccc(SC(F)F)cc2)cc1OCC	0	0	8.1	0	0	0
Cc1ccc(-c2[nH]c3cc(C(=O)NCCCn4ccnc4)ccc3c(=O)c2O)cc1	0	0	19	0	11	11
CC(=O)N1C[C@@H](CO)[C@@H](N(C)C(=O)Nc2cccc3ccccc23)C[C@H]1c1ccccc1	0	0	-	0	-	-
CN(CC(=O)Nc1ccccn1)S(=O)(=O)c1ccc(Cl)cc1	0	0	36	0	0	0

High-throughput results (PubChem BioAssay)
